# Measurements taken from article PMC8848307 (Journal of medicinal chemistry, 2019).
# Where two headings read alike, the source gives them in different places.
# Legend:
# STAT3 protein [1] = target: STAT3 protein (Mus musculus, UniProt P42227); assay: Pharmacodynamics in native mouse spleen tissue; format: in vivo; conditions: single intravenous dose, 25 mg/kg, CD-1 mice
# Procedure, shortened: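 Female CD-1 mice received a single intravenous dose of test compound or vehicle (10% PEG400 + 90% PBS). Mice were euthanized at set time points and spleens harvested. Native spleen lysates were immunoblotted for STAT3.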
# STAT3 protein [2] = target: T1, STAT3 protein (Homo sapiens, UniProt P40763); assay: Western blotting of STAT3 degradation in Molm-16 cells; format: cell-based; conditions: for degradation of total STAT3 and pSTAT3^Y705 proteins: Molm-16, concentrations up to 10 μM
# STAT3 protein [3] = target: T1, STAT3 protein; assay: Western blotting of STAT3 degradation in SU-DHL-1 cells; format: cell-based; conditions: SU-DHL-1, concentrations up to 10 μM
# Molm-16 cell line = assay: Cell growth assay; format: cell-based; conditions: for activity in inhibition of cell growth: Molm-16
# SU-DHL-1 cell line = assay: Cell growth assay; format: cell-based; conditions: SU-DHL-1, up to 10 μM
# [4] = system: STAT1, STAT2, STAT4, STAT5A/B, and STAT6 proteins; assay: Western blotting analysis of other STAT proteins in Molm-16 and SU-DHL-1 cells; format: cell-based; conditions: for effect on the levels of any STAT protein: 10 μM, Molm-16 4 h, SU-DHL-1 18 h
# Procedure, shortened: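 Molm-16 cells were treated for 4 h and SU-DHL-1 cells for 18 h, with test compound at 0.01–10 μM and control compounds at 10 μM. Cells were lysed and run on SDS–PAGE, then transferred to PVDF and blocked 1 h in 5% blocker in TBST. Blots were probed with primary then secondary antibodies against STAT family members and developed by chemiluminescence.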
# STAT3 protein [5] = target: T1, STAT3 protein; assay: Pharmacodynamics in Molm-16 xenograft tumor tissue; format: in vivo, SCID mice
# Procedure, shortened: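 Molm-16 subcutaneous xenografts were grown in CB.17 SCID mice (3 × 10^6 cells in 5 mg/mL Matrigel). Mice received a single intravenous dose of test compound or vehicle (10% PEG400 + 90% PBS). Animals were euthanized at set time points, including 1 h and 72 h. Tumor lysates were immunoblotted for total STAT3 and pSTAT3Y705.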
# Molm-16 xenograft tumor [6] = assay: Antitumor efficacy in the Molm-16 xenograft model; format: in vivo, SCID mice
# Procedure, shortened: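 Molm-16 cells (3 × 10^6) injected subcutaneously in 5 mg/mL Matrigel into CB.17 SCID mice. At an average tumor volume of 150 mm3, mice were randomized and dosed intravenously at 25 or 50 mg/kg three times weekly, or at 50 mg/kg once weekly, for 3 weeks. Vehicle was 10% PEG400 + 90% PBS. Tumors and body weight were measured 2–3 times weekly, with volume = (length × width2)/2.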
# other STAT proteins = conditions: cited from earlier work
# Molm-16 xenograft tumor [7] = conditions: 100 mg/kg weekly dosing; cited from earlier work
# [8] = 25 or 50 mg/kg three times per week
# Sequence of STAT3 protein (Mus musculus, UniProt P42227) (P42227 whole entry): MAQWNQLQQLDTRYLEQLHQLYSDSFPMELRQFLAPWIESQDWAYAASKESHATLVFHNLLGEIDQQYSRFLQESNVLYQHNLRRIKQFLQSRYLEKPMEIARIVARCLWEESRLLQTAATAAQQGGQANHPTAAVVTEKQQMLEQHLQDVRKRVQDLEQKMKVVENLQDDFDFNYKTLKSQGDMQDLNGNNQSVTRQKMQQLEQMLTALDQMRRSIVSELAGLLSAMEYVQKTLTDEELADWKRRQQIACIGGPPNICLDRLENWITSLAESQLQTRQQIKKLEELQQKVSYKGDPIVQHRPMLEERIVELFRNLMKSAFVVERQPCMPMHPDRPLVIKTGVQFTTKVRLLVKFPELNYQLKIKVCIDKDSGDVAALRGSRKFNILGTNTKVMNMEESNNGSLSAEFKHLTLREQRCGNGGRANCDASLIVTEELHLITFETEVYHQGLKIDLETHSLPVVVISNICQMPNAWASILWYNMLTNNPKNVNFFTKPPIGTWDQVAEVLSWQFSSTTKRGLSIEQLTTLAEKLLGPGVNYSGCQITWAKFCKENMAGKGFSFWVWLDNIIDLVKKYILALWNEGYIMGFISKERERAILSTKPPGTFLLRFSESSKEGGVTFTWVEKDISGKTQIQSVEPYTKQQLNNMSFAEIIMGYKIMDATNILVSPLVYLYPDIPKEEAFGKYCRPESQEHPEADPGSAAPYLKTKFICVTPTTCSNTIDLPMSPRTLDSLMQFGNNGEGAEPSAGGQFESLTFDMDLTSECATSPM
# T1 sequence (P40763 whole entry): as the sequence (P42227 whole entry) above, with D760E counted along it
SMILES,persistence of STAT3 reduction in spleen (STAT3 protein [1]),reducing STAT3 protein in native mouse spleen tissue (STAT3 protein [1]),degradation of total STAT3 and pSTAT3^Y705 proteins (STAT3 protein [2]),effect on the levels of STAT3 and pSTAT3^Y705 (STAT3 protein [3]),effect on cell viability (SU-DHL-1 cell line),effect on the levels of any STAT protein [4],activity in inhibition of cell growth (Molm-16 cell line),also measured
"NC(=O)CC[C@H](NC(=O)[C@@H]1CC[C@@H]2CCN(C(=O)NCCCCC#Cc3cccc4c3CN(C3CCC(=O)NC3=O)C4=O)C[C@H](NC(=O)c3cc4cc(C(F)(F)P(=O)(O)O)ccc4[nH]3)C(=O)N21)C(=O)NC(c1ccccc1)c1ccccc1 (stereo partly drawn) [Compound 19, ((2-(((5S,8S,10aR)-8-(((S)-5-Amino-1-(benzhydrylamino)-1,5-dioxopentan-2-yl)carbamoyl)-3-((6-(2-(2,6-dioxopiperidin-3-yl)-1-oxoisoindolin-4-yl)hex-5-yn-1-yl)carbamoyl)-6-oxodecahydropyrrolo[1,2-a][1,5]diazocin-5-yl)carbamoyl)-1H-indol-5-yl)difluoromethyl)phosphonic Acid]",more than 48 h,very effective,–,–,–,–,–,–
"CN1C(=O)CCC(N2Cc3c(C#CCCCCCC(=O)N4CC[C@H]5CC[C@@H](C(=O)N[C@@H](CCC(N)=O)C(=O)NC(c6ccccc6)c6ccccc6)N5C(=O)[C@@H](NC(=O)c5cc6cc(C(F)(F)P(=O)(O)O)ccc6[nH]5)C4)cccc3C2=O)C1=O (stereo partly drawn) [SD-36Me, ((2-(((5S,8S,10aR)-8-(((S)-5-Amino-1-(benzhydrylamino)-1,5-dioxopentan-2-yl)carbamoyl)-3-(8-(2-(1-methyl-2,6-dioxopi-peridin-3-yl)-1-oxoisoindolin-4-yl)oct-7-ynoyl)-6-oxodecahydropyrrolo[1,2-a][1,5]diazocin-5-yl)carbamoyl)-1H-indol-5-yl)difluoromethyl)phosphonic Acid]",–,–,completely ineffective,no effect,no effect,no effect,–,"times less potent than SD-36 in cell growth inhibition (Molm-16 cell line; Molm-16, ratio of IC50): 400 times"
"NC(=O)CC[C@H](NC(=O)[C@@H]1CC[C@@H]2CCN(C(=O)CCCCCC#Cc3cccc4c3CN(C3CCC(=O)NC3=O)C4=O)C[C@H](NC(=O)c3cc4cc(CP(=O)(O)O)ccc4[nH]3)C(=O)N21)C(=O)NC(c1ccccc1)c1ccccc1 (stereo partly drawn) [Compound 33, ((2-(((5S,8S,10aR)-8-(((S)-5-Amino-1-(benzhydrylamino)-1,5-dioxopentan-2-yl)carbamoyl)-3-(8-(2-(2,6-dioxopiperidin-3-yl)-1-oxoisoindolin-4-yl)oct-7-ynoyl)-6-oxodecahydropyrrolo-[1,2-a][1,5]diazocin-5-yl)carbamoyl)-1H-indol-5-yl)methyl)-phosphonic Acid]",–,–,fail to degrade,–,–,–,very weak activity,–
"CC(=O)N1CC[C@H]2CC[C@@H](C(=O)N[C@@H](CCC(N)=O)C(=O)NC(c3ccccc3)c3ccccc3)N2C(=O)[C@@H](NC(=O)c2cc3cc(C(F)(F)P(=O)(O)O)ccc3[nH]2)C1 [SI-109, ((2-(((5S,8S,10aR)-3-Acetyl-8-(((S)-5-amino-1-(benzhydrylamino)-1,5-dioxopentan-2-yl)carbamoyl)-6-oxodecahydropyrrolo[1,2-a][1,5]diazocin-5-yl)carbamoyl)-1H-indol-5-yl)difluoromethyl)phosphonic Acid]",–,–,–,no effect,no effect,no effect,–,"effect on the level of total STAT3 protein (STAT3 protein [2]; Molm-16, 4 h, concentrations up to 1 μM): no effect; effect on the level of pSTAT3^Y705 protein (STAT3 protein [2]; Molm-16, 4 h, up to / at 1 μM): only modestly decreases"
"NC(=O)CC[C@H](NC(=O)[C@@H]1CC[C@@H]2CCN(C(=O)CCCCCC#Cc3cccc4c3CN(C3CCC(=O)NC3=O)C4=O)C[C@H](NC(=O)c3cc4cc(OP(=O)(O)O)ccc4[nH]3)C(=O)N21)C(=O)NC(c1ccccc1)c1ccccc1 (stereo partly drawn) [Compound 32, 2-(((5S,8S,10aR)-8-(((S)-5-Amino-1-(benzhydrylamino)-1,5-dioxopentan-2-yl)carbamoyl)-3-(8-(2-(2,6-dioxopiperidin-3-yl)-1-oxoisoindolin-4-yl)oct-7-ynoyl)-6-oxodecahydropyrrolo-[1,2-a][1,5]diazocin-5-yl)carbamoyl)-1H-indol-5-yl Dihydrogen Phosphate]",–,–,fail to degrade,–,–,–,very weak activity,–
"NC(=O)CC[C@H](NC(=O)[C@@H]1CC[C@@H]2CCN(C(=O)CCCCCC#Cc3cccc4c3CN(C3CCC(=O)NC3=O)C4=O)C[C@H](NC(=O)c3cc4cc(C(F)(F)P(=O)(O)O)ccc4[nH]3)C(=O)N21)C(=O)NC(c1ccccc1)c1ccccc1 (stereo partly drawn) [SD-36, ((2-(((5S,8S,10aR)-8-(((S)-5-Amino-1-(benzhydrylamino)-1,5-dioxopentan-2-yl)carbamoyl)-3-(8-(2-(2,6-dioxopiperidin-3-yl)-1-oxoisoindolin-4-yl)oct-7-ynoyl)-6-oxodecahydropyrrolo-[1,2-a][1,5]diazocin-5-yl)carbamoyl)-1H-indol-5-yl)-difluoromethyl)phosphonic Acid]",more than 48 h,very effective,–,–,–,–,–,"concentration very effective in reducing the level of STAT3 protein (STAT3 protein [2]; Western blot, Molm-16 and SU-DHL-1 cells): ≥ 0.1 µM; selectivity for degradation of STAT3 over other STAT members ([4]; Molm-16 and SU-DHL-1 cell lines): > 100 fold; effect on STAT1, STAT2, STAT4, STAT5A/B, and STAT6 proteins ([4]; Molm-16 and SU-DHL-1 cell lines, up to 10 μM): little or no effect; persistence of STAT3 elimination in tumor tissue (STAT3 protein [5]; single dose): > 3 days; reduction of total STAT3 and pSTAT3^Y705 proteins in xenograft tumor tissue (STAT3 protein [5]; single dose 50 mg/kg, after 1 h): > 95%; tumor response (Molm-16 xenograft tumor [6]; 50 mg/kg once weekly for 3 weeks): very effective in inhibition of tumor growth; duration of dosing after which complete tumor regression was achieved (Molm-16 xenograft tumor [6]; [8]): 2 weeks; persistence of complete tumor regression after termination of the treatment (Molm-16 xenograft tumor [6]; [8]): more than 2 weeks; tumor response (Molm-16 xenograft tumor [6]; 25 or 50 mg/kg three times per week for 3 weeks intravenously): complete tumor regression; weight loss or other signs of toxicity (Molm-16 xenograft tumor [6]; efficacy experiment, Molm-16 xenograft mice): no weight loss or other signs of toxicity; affinity to other STAT proteins tested (other STAT proteins): much weaker affinity; tumor response (Molm-16 xenograft tumor [7]): complete tumor regression"
